Compound activity: PubChem BioAssay, several laboratories
Only some compounds are listed: those with a hit (about 4.1% of all), similar ones and a draw of the others.
hERG protect – compounds protecting human hERG from proarrhythmic drug block. activation (rescue from dofetilide block), less the hit threshold, % at 10 µM. Q12809. CHO-hERG, FluxOR thallium flux, dofetilide IC70 present. hit rate 0.51% among 310,000;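 active = activation above the mean of controls blocked by dofetilide plus 5 SD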;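 also: thallium influx through hERG after potassium depolarization seen as dye fluorescence rise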
Target sequence (Q12809 whole entry, looked up): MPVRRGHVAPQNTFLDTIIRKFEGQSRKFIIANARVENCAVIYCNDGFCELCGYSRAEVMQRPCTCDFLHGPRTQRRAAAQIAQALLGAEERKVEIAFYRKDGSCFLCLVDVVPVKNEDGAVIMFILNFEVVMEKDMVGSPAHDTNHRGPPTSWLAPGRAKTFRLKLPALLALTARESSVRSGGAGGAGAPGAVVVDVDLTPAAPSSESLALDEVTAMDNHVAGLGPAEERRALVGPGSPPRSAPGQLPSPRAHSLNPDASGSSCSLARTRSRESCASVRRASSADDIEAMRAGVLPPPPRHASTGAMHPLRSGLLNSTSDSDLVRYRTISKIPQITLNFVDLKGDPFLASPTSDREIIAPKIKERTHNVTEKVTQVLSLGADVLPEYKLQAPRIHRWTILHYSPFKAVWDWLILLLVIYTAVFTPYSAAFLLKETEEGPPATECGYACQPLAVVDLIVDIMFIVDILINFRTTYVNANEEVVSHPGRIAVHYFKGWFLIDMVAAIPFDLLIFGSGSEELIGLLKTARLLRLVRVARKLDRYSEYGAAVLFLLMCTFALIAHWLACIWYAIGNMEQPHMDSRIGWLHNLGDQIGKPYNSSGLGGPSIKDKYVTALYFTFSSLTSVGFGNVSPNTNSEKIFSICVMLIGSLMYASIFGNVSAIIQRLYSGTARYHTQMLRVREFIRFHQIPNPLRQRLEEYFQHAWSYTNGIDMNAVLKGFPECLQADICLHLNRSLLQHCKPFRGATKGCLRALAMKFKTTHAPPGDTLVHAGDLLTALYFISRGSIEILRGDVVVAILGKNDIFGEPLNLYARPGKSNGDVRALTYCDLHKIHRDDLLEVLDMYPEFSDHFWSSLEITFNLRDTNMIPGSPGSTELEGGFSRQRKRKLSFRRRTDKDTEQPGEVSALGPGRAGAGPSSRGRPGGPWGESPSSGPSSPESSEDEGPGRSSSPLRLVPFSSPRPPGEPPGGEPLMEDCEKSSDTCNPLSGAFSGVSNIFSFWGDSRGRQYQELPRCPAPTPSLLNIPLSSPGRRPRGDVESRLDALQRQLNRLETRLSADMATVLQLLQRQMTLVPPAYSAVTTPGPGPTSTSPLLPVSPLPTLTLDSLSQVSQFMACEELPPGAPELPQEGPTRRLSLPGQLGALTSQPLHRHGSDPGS
KCNK3 block – human KCNK3 channel inhibition, primary screen; O14649; CHO-KCNK3 thallium flux, FluxOR fluorescence; active compounds read low; B-score at 10 µM; hit rate 0.84% among 340,000; AID 602410;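 active = B-score under library mean minus 4 SD, starting fluorescence ratio at most library mean plus 5 SD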;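 also: more negative B-score means stronger inhibition of thallium flux through KCNK3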
KCNK9 block – blocks the human KCNK9 two-pore domain potassium channel; hit rate 1.2% among 310,000; B-score at 10 µM; HEK293 KCNK9, FluxOR thallium flux fluorescence; active compounds read low; Q9NPC2; AID 488922;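 active = ratio B-score over 3 SD below the library mean, with starting fluorescence within 5 SD of its mean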;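 also: negative B-score means less thallium flux so channel inhibition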
KCNQ1 inh – human KCNQ1 channel inhibition; P51787; CHO-K1 KCNQ1, FluxOR thallium flux fluorescence; active compounds read high; B-score at 10 µM; hit rate 1.3% among 310,000;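 active = compounds whose thallium flux B-score, printed positive for inhibition, exceeds three library SD while starting fluorescence stays within three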;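 also: channel opened by potassium depolarization with thallium stimulus after 20 min compound exposure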
KCC2 mod – KCC2 (human) Cl- transport modulation. Q9H2X9. KCC2 cells, thallium flux FluoZin-2 fluorescence. B-score of Tl+ flux slope (higher = more flux/activation; lower = inhibition) at 10 µM. hit rate 2.2% among 190,000. AID 1456;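 active = thallium flux slope and its plate-corrected score both differing from the plate sample mean at a set confidence after two filtering rounds, in either direction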;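 also: slope of fluorescence scaled to starting intensity during 10 to 20 s after thallium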
KCNQ1 pot – potentiates or activates the human KCNQ1 potassium channel. B-score at 10 µM. AID 2648. P51787. CHO-K1 KCNQ1, thallium flux FluxOR fluorescence; active compounds read high. hit rate 0.35% among 310,000;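 active = fluorescence ratio B-score, a plate-corrected score, at least three library SD, with initial intensity B-score within 5 SD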
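Assay system: stable KCNQ1 CHO-K1 line; medium: assay buffer, equal DMSO in all wells; timing: 90 min dye loading and 20 min compound exposure, both at room temperature; technique: kinetic FluxOR thallium fluorescence, 10-s 1-Hz baseline, 110-s post-stimulus read; read-out basis: B score of baseline-normalized fluorescence ratio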
The depositor's hits bear a star; i = inactive; / = not tested or not shown.

SMILES | hERG protect | KCNK3 block | KCNK9 block | KCNQ1 inh | KCC2 mod | KCNQ1 pot
CCC1(CC)NC(=O)N(CC(=O)Nc2ccc(OCc3ccccc3)cc2)C1=O | / | i | / | / | / | /
O=C(COC(=O)Cc1cccc(C(F)(F)F)c1)NC1CCS(=O)(=O)C1 (centres undefined) | -16 | i | i | i | / | i
CN(Cc1cc(=O)n2ccsc2n1)Cc1nc2ccccc2c(=O)[nH]1 | -16 | i | i | i | 0.009 | i
CCn1c(CCC(N)=O)nnc1SCC(=O)c1cc(C)n(C2CC2)c1C | / | i | / | / | / | /
COC(=O)c1ccc(/C=C/c2ccc3cccc(OC)c3n2)cc1 | 44* | i | i | i | -2.1 | i
CC(CCc1ccccc1)NC(=O)c1ccncc1 (centres undefined) | -13 | i | i | i | -0.012 | i
Cc1nc2sc(C(c3ccccc3)N3CCN(C(=O)c4ccco4)CC3)c(O)n2n1 (centres undefined) | 2 | i | i | i | -0.71 | 12*
CCN1C(=O)/C(=C/c2ccc(N3CCCC3)cc2)NC1=S | -11 | i | i | 12* | 4.1 | i
CSc1nc2sc3c(c2c(=S)[nH]1)CC(C)(C)OC3 | 56* | i | i | i | / | 82*
CC1=C(C(=O)Nc2ccccc2)C(c2ccco2)NC(=S)N1 (centres undefined) | -6 | i | i | i | -0.45 | i
C=CCNCc1cc(=O)n2c(-c3ccccc3)csc2n1 | -8 | i | i | i | / | i
Cc1cccc(NC(=S)NNC(=O)c2cccc([N+](=O)[O-])c2)c1 | -18 | i | i | 7* | -0.035 | i
CCC(C)(C)n1nnnc1C(c1ccc(C)cc1)N(Cc1ccco1)Cc1cccs1 (centres undefined) | -3 | i | -6.9* | i | -1.1 | i
CCc1cc2c(=O)n(Cc3ccco3)c(SCC(=O)NC3CCS(=O)(=O)C3)nc2s1 (centres undefined) | -5 | i | i | i | -1.3 | i
COC(=O)c1cc2c(ccn2-c2ccc(F)cc2)n1CC(=O)C(C)(C)C | -16 | i | i | i | 0.4 | i
CCOC(=O)C1CCN(C(=O)COc2ccc(Br)cc2C)CC1 | -20 | i | i | i | -0.052 | i
Cc1cccc(N2CCN(C(=O)CNC(=O)c3cccc([N+](=O)[O-])c3)CC2)c1C | 12* | i | i | i | / | i
COCC1CCCCN1C(=O)c1ccc2nc(Cc3ccc(OC)c(OC)c3)oc2c1 (centres undefined) | -10 | i | i | i | / | i
O=C(NNC(=S)Nc1cccc(C(F)(F)F)c1)c1cccc(Cl)c1 | -13 | i | i | i | 5.8* | i
COc1ccccc1OCCCn1cc(C#N)c2ccccc21 | -1 | i | i | i | / | i
Cc1ccc(NC(=S)N2CCN(S(C)(=O)=O)CC2)cc1C | -13 | i | i | i | / | i
O=C(Cc1ccc(-n2c(=O)[nH]c3ccccc3c2=O)cc1)N1CCN(c2ccccc2)CC1 | -13 | i | i | i | -0.56 | i
CC1=NN(C(N)=S)C(=O)C1N=Nc1ccc(C)cc1C (centres undefined) | -3 | / | i | i | 21* | i
CC(N=c1ccccn1C(=O)Nc1cccc(C(F)(F)F)c1)c1ccco1 (centres undefined) | -6 | i | i | 9* | -0.46 | i
C1CCC(C(CC2CCCCN2)C2CCCCC2)CC1 (centres undefined) | -19 | i | i | 7* | -0.22 | i
SMILES | hERG protect | KCNK3 block | KCNK9 block | KCNQ1 inh | KCC2 mod | KCNQ1 pot
COc1ccc2cc(CCNC(=O)c3cc4ccccc4o3)c(=O)[nH]c2c1 | -2 | i | i | i | / | i
O=C(/C=C/c1ccc([N+](=O)[O-])cc1)/C=C/c1ccco1 | -5 | i | i | 8* | / | i
CCN(CC)CCOC(=O)c1ccc(NC(=O)CCCN2C(=O)/C(=C/c3cccs3)SC2=S)cc1 | -10 | i | i | i | / | i
CCOC(=O)Cn1nnnc1CN(CCc1ccccc1)Cc1cc2cc(CC)ccc2[nH]c1=O | -10 | i | i | i | / | i
N#C/C(=C/c1ccc(N2CCCCC2)o1)C(=O)Nc1ccc(Cl)cc1 | -13 | i | i | i | / | i
CC[C@H](C)[C@@H](NC(=O)O[C@@H]1C(=O)c2cc(OC)ccc2O[C@H]1c1ccc(OC)c(Br)c1)C(=O)OC | / | i | / | / | 1.5 | /
CC(C)(C)C(=O)c1no[n+]([O-])c1/C(=N/O)C(C)(C)C | -10 | i | i | 6* | -0.15 | i
COCCn1c(N)c(N(Cc2ccccc2)C(=O)CSCC(=O)Nc2ccc(C)cc2)c(=O)[nH]c1=O | -13 | i | i | i | / | i
Cc1cc(C(F)(F)F)n(-c2nc(C(=O)NN)cs2)n1 | 5.0* | i | i | i | -0.052 | i
CN(C)c1ccc(/C=C/C(O)=C2/C(=O)N(C)C3(C)CC2c2ccccc2O3)cc1 (centres undefined) | -17 | / | i | 7* | -0.66 | i
COc1ccc(Cl)cc1N(C)C(=O)CCNC(=O)Cn1cnc2ccccc2c1=O | 5.0* | i | i | i | / | i
CC(C)C(=O)N1CCN(c2ccccc2NC(=S)NC(=O)/C=C/c2ccco2)CC1 | / | i | / | / | / | /
Cc1nc2ccccc2c(=O)n1NC(=O)c1ccc(F)cc1Cl | -4 | i | i | i | -0.68 | i
COc1cccc(C(C[N+](=O)[O-])c2c(C)[nH]n(-c3ccccc3)c2=O)c1 (centres undefined) | -22 | i | i | 8* | / | i
O=C(CC(=O)c1ccccc1)CC(O)(C=Cc1ccccc1)c1ccccc1 (centres undefined) | / | -9.1* | / | / | / | /
CC(=O)Oc1ccc2c(c1)O/C(=C\c1ccncc1)C2=O | -27 | i | i | 9* | i | i
CSc1ncc(C(=O)Nc2ccccc2Cl)c(C)n1 | -4 | i | i | i | / | 13*
CN1C(=O)S/C(=C/c2ccccc2OCc2ccc(C(=O)O)cc2)C1=O | -13 | i | i | i | -4.3* | i
C/C(N)=C(/C#N)C(=O)CSc1nc2cc(Cl)ccc2c(=O)n1Cc1ccco1 | -14 | i | i | i | / | i
CCc1ccc(C(=O)NC(CC(C)C)C(=O)O)cc1 (centres undefined) | -9 | i | i | i | 4.7* | i
CCCCCn1c(=O)[nH]c2cc(C(=O)NCCc3ccc(OC)c(OC)c3)ccc2c1=O | -14 | i | i | i | -1.6 | i
O=C1C(Cl)=C(NCCN2CCCCC2)C(=O)c2ccccc21 | -21 | i | i | 6* | -0.29 | i
Cc1cc(Br)ccc1NC(=S)Nc1cccc([N+](=O)[O-])c1 | -18 | i | i | 10* | -2.4 | i
Cc1ccc(Cl)cc1NC(=S)N(Cc1cccnc1)Cc1ccccc1Cl | -3 | i | i | 6* | / | i
CCOc1ccccc1N1CCN(Cc2ccco2)CC1 | -4 | i | i | i | -1.8 | i
O=C1OC(c2cccs2)=N/C1=C\c1ccc(-c2cccc(Cl)c2)o1 | -11 | i | i | i | / | i
